# Bioassay records as filed in PubChem.
# Hits are enriched below; roughly 3.6% of the tested compounds scored in any of these assays.
# Beta apoptosis = blocks beta cell apoptosis; INS-1E cytokine-induced death, ATP luminescence, 48 h; percent of positive-control rescue, neutral wells zero; protection from apoptosis, % (test concentration not listed); 0.8% of 300,000 active;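 active = Every replicate reaches about 75%, or at least half do and their mean reaches it too, limit read from the data; inconclusive = At least half of replicates reach the limit but their mean does not; inactive = Under half of replicates reach the limit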;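 also: 0% = cytokine-treated negative control wells and 100% = positive control rescue; higher means more ATP so stronger rescue from cytokine killing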
# SKKanGAS inh = SKKanGAS growth inhibition | 1.3% of 300,000 active | S. pyogenes SKKanGAS, kanamycin growth, BacTiter-Glo, 6 h | inhibition, % at 7.5 µM;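 active = mean replicate score, as percent of positive control median, at least 50; inconclusive = mean below 50 but one replicate at or above 50; inactive = mean and every replicate below 50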;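 also: strain carries kanamycin resistance gene driven by streptokinase promoter and grows in 40 µg/ml kanamycin; loss of luminescence reflects streptokinase promoter inhibition or plain growth inhibition; 0% = median of DMSO wells and 100% = positive control at its reference dose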
# HIF act = HIF pathway transcriptional activation | U2OS HRE-luciferase reporter, luminescence; normalized: DMSO 0%, desferrioxamine 100% | activation, % at 7.5 µM (by protocol) | 0.32% of 300,000 active;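 active = mean activation of at least 10% of the iron chelator positive control signal, with at least half of replicates also reaching 10%; inconclusive = mean and replicate majority disagree about reaching 10%; inactive = mean and most replicates under 10%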
# CSC inhib = blocks cancer stem cells; inhibition, % at 7.5 µM; 1.1% of 300,000 active; cancer stem cell-like cells viability, luminescence; in the data active = inhibition above about 75%; inconclusive = no clear call, values can overlap the other calls; tested in HMLE shEcad cells
# T cruzi inh = blocks replication of Trypanosoma cruzi. T. cruzi beta-gal in NIH3T3, luminescence, 90 h. inhibition, % (no concentration beside the values). 1.4% of 300,000 active;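 active = mean inhibition across valid replicates above about 55%, limit read from the data; inconclusive = mean below that limit but half or more replicates reach it; inactive = mean below it, under half of replicates reach it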;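 also: signal also drops with host cell toxicity which is not excluded here; 0% = plate median of DMSO wells and 100% = zero luminescence signal; higher percent means less beta-gal luminescence so fewer parasites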
#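 System – NIH/3T3 host cells with β-galactosidase reporter T. cruzi · Doses – single 50 nL compound addition per well in DMSO · Reagent – 5000 T. cruzi trypomastigotes/well · Medium – Low-serum DMEM with 2% FBS · Timing – ≥90 h infection period, 3 h prior cell attachment · Evaluation – parasite load inhibition, % · Technique – GalScreen luminescence, 60 min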
# PfHsp90 yeast 2 = growth inhibition of yeast expressing Plasmodium Hsp90; S. cerevisiae expressing PfHsp90, BacTiter-Glo ATP, 48 h; yeast lacking PDR1 and PDR3 efflux regulators; inhibition, % at 9.4 µM; 0.32% of 310,000 active;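 active = every replicate shows inhibition above about 80%, whatever the replicate mean, limit read from the data; inconclusive = mean inhibition reaches the set limit but some replicate falls short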;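 also: 0% = DMSO neutral controls and 100% = 20 µM radicicol positive controls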
# * marks the source's active call; other numbers are inactive results; ? = inconclusive; nt = not tested or not shown.
SMILES,Beta apoptosis,SKKanGAS inh,HIF act,CSC inhib,T cruzi inh,PfHsp90 yeast 2
COc1ccc(C(=O)NC(=S)NNC(=O)CNC(=O)C2CCCCC2)cc1,3,8,3,-10,-12,6
COc1ccc(OC)c(/C=C2\S/C(=N/NC(=O)c3ccc4ccccc4c3)NC2=O)c1,0,106*,0,106*,3,-101
O=C(COc1ccc(Cl)cc1)NC1=NN(c2ccccc2)C(=O)C1,-1,62*,0,-3,-22,125*
COCC(=O)N1CCC(Oc2ccc(C(=O)N3CCN(C)C[C@@H]3C(C)C)cc2)CC1,nt,-1,1,nt,-2,9
Cc1ccc(-c2csc(N=C(N)N)n2)c(C)c1,28,-6,1,-3,60*,nt
CC(=O)Nc1nc(NC(=O)/C=C/c2ccccc2)n(-c2ccccc2)n1,13,97*,10*,14,27,-13
Cc1cccc(NC(=S)N/N=C(\c2ccccc2)C(C)C)c1,10,69*,0,11,23,-9
COc1ccc(C2c3ccsc3CCN2C(=O)C(C)(C)C)cc1 (centres undefined),-11,50*,0,-10,5,-25
Cc1cc(-c2c(C)[nH]n(-c3ccc(Cl)cc3)c2=O)n(-c2ccc(Cl)cc2)n1,8,101*,0,26,-40,-2
O=C(Nc1ccc(Br)c2ccccc12)c1ccc2ccccc2c1O,50,100*,-1,108*,-11,15
COc1ccc2cc(C[C@@H]3CC[C@@H](CNC(N)=O)O3)ccc2c1,nt,nt,nt,nt,nt,-5
COc1cccc(NC(=O)CN(C)C(=O)CN2C(=O)c3ccc([N+](=O)[O-])cc3C2=O)c1,-6,0,0,-9,-7,nt
COc1cccc(CN(C)C(=O)c2cccc(S(=O)(=O)Nc3cccc(C)c3)c2)c1OC,nt,nt,nt,nt,nt,-6
CC1CCc2sc(C(=O)NNC(=S)NC3CC3)cc2C1 (centres undefined),-2,20,3,nt,-43,-24
CCOc1ccc(CNc2ccc(N3CCCC3)cc2)cc1,109*,2,-1,4,52,6
Cc1ccc(NC(=O)c2ccccc2OCC(=O)Nc2ccccc2F)cc1S(=O)(=O)N(C)C,11,nt,nt,nt,nt,17
N#Cc1ccccc1Sc1ccccc1C(=O)NCC(c1ccco1)N1CCCCC1 (centres undefined),-3,nt,nt,1,nt,3
CN(C)CCNC(=O)c1cc(Sc2ccc(F)cc2)nc2ccccc12,1,-1,0,6,65*,nt
CCS(=O)c1ccccc1C(=O)OCC(=O)N1CCC(c2ccccc2)=N1 (centres undefined),-4,nt,nt,-12,nt,22
CC(=O)C(Cl)C(=O)Nc1ccccc1 (centres undefined),nt,nt,nt,nt,nt,-19
CC1(C)N=C(SCC(=O)Nc2ccc(Cl)cc2)C(c2ccc(Cl)cc2)=N1,-17,0,0,39,42,110*
CN(C)CCSc1nc(O)c(-c2ccccc2)c(=O)n1-c1ccccc1,-4,-1,1,4,-5,-4
CC(C)(C)C(C(Oc1ccc(Cl)cc1)n1cncn1)n1nnnc1C(c1cccc(Cl)c1)N1CCCCC1 (centres undefined),nt,42,-2,45,55*,nt
COc1ccc(N(CC(=O)NCCC2=CCCCC2)S(=O)(=O)c2ccccc2)cc1OC,1,-4,-1,-8,60*,29
COc1ccc(OCCCCc2c(C)n[nH]c2C)cc1,nt,-4,0,nt,4,-5
SMILES,Beta apoptosis,SKKanGAS inh,HIF act,CSC inhib,T cruzi inh,PfHsp90 yeast 2
Oc1cccc(Nc2nc(O)c(/C=C3\C=Nc4ccccc43)s2)c1,9,nt,nt,54,nt,-18
CC(C)(C)c1cc(NCCCn2ccnc2)n2ncc(-c3ccc(Cl)cc3)c2n1,9,106*,1,112*,58*,nt
COc1ccc(CNC(=O)CNC(=O)N2CC(=O)Nc3ccccc32)cc1,-1,1,1,-5,-14,-5
CCC[N+]1(CC#CCC(c2ccccc2)c2ccccc2)CCCCC1,105*,-1,1,34,64*,-2
O=C(NNC(=O)C(O)(c1ccccc1)c1ccccc1)C1CC1,2,-3,31*,-2,2,-1
O=C(CCl)NC(Cc1ccccc1)C(=O)OCC(=O)c1ccc(-c2ccccc2)cc1 (centres undefined),nt,nt,nt,nt,nt,0
N=C1C(c2ccccc2)=C(O)CN1c1cccc(S(=O)(=O)Nc2cccc(C(F)(F)F)c2)c1,4,-8,0,1,3,-8
CCN(CC)CCN(Cc1cc2cc(C)cc(C)c2[nH]c1=O)C(=S)NCc1ccco1,0,2,0,1,27,6
CC(C(=O)NC1C(=O)N2C(C(=O)O)=C(CSc3nnnn3C)CSC12)n1cc(Br)cn1 (centres undefined),-8,97*,1,-9,-9,1
O=S(=O)(Nc1ccc(-c2nnc(SCc3ccc(Cl)cc3)o2)cc1)c1ccccc1,-11,38,0,92*,6,-7
CCOC(=O)c1c(C)n(-c2ccc(C)cc2)c2ccc(OCC(O)CNCC3CCCO3)cc12 (centres undefined),24,42,-7,118*,64*,7
CCCC[C@@H]1C=C(C(=O)O)[C@H](c2ccc(C#N)cc2)N1S(=O)(=O)c1ccc(C)cc1,nt,nt,nt,nt,nt,1
O=C(O)c1ccc(N2C(=O)CC(SC(=NCc3ccc4c(c3)OCO4)Nc3ccc(F)cc3)C2=O)cc1 (centres undefined),-6,59*,-1,2,0,27
COc1cc(NC(=O)c2ccnc(N)c2)cc(C(=O)Nc2cccc(C(F)(F)F)c2)c1,1,5,-1,97*,-14,2
O=C(Nc1ccc(Cl)cc1)c1nc[nH]c1C(=O)NCCN(CCNC(=O)c1[nH]cnc1C(=O)Nc1ccc(Cl)cc1)CCNC(=O)c1[nH]cnc1C(=O)Nc1ccc(Cl)cc1,104*,nt,nt,101*,nt,-19
Cc1ccc(Cl)cc1N1CCN(Cc2cc3c(cc2O)CCC3)CC1,2,-3,0,37,58*,10
Cc1ccc(C)c(S(=O)(=O)NCc2ccc(C(=O)N3CCC(Cc4ccccc4)CC3)cc2)c1,5,3,0,37,64*,-1
OC(COc1cccc2ccccc12)CN1CCN(c2ccccc2Cl)CC1 (centres undefined),-11,?,0,114*,8,11
COc1cc(/C=C(/C#N)c2ccccc2)ccc1Oc1ccc([N+](=O)[O-])cn1,16,-6,-1,34,48,nt
N#Cc1cc(-c2ccccc2)cnc1Sc1ccc(Cl)cc1,7,14,0,41,32,-12
CSc1ccccc1NC(=O)CN(c1ccccc1Br)S(C)(=O)=O,nt,3,0,-2,4,-3
COc1cc(/C=C/c2ccc3cccc([N+](=O)[O-])c3n2)ccc1OCC(=O)O,2,10,0,7,2,-1
CCOC(=O)c1c(C)n(-c2ccc(C)cc2)c2ccc(OCC(O)CNCCCO)cc12 (centres undefined),52,11,nt,28,nt,23
O=C(Nc1ccc(Cn2cccn2)cc1)c1ccc(COc2cccc(Br)c2)cc1,-2,16,-24,99*,14,-4
